The text below walks through data of ChEMBL document CHEMBL3244231, “Synthesis and identification of the major metabolites of prazosin formed in dog and rat” (J Med Chem, 1977).

In series [1] the test system is Canis familiaris. The series is described as follows: Antihypertensive activity in anesthetized normotensive mongrel dog assessed as maximum decrease in blood pressure at 1 mg/kg, iv administered at 30 mins intervals. The series is classed as functional, Canis lupus familiaris. In outline:
(§1)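 Anesthetized normotensive mongrel dogs each received escalating iv doses of 0.1, 0.4 and 1.0 mg/kg at 30-min intervals. After each interval, the maximum fall in blood pressure (mm) was read against control. Doses refer to the amine salts and are uncorrected; one agent was given as free base. At least two dogs were used per compound, and ranges are reported.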

Series [2] deals with Canis familiaris. The series is described as follows: Antihypertensive activity in anesthetized normotensive mongrel dog assessed as maximum decrease in blood pressure at 0.4 mg/kg, iv administered at 30 mins intervals. It is filed as functional, Canis lupus familiaris. In outline: as §1
The test system of series [3] is Canis familiaris. The series is described as follows: Antihypertensive activity in anesthetized normotensive mongrel dog assessed as maximum decrease in blood pressure at 0.1 mg/kg, iv administered at 30 mins intervals. The series is classed as functional, Canis lupus familiaris. The procedure, abridged:
as §1

The nature of series [4]: Drug metabolism in rat assessed as parent compound level in bile. The following applies: read-out: Drug excretion. The series is classed as ADME.
Series [5] in a line: Drug metabolism in dog assessed as parent compound level in bile. The series is classed as ADME, Canis lupus familiaris. The following applies: read-out: Drug excretion.
A short description of series [6]: Drug metabolism in dog assessed as parent compound level in urine. The series is classed as ADME, Canis lupus familiaris. The following applies: read-out: Drug excretion.
Series [7] can be described thus: Drug metabolism in rat assessed as parent compound level in urine. The series is classed as ADME. The following applies: read-out: Drug excretion.

For `COc1cc2nc(N3CCN(C(=O)c4ccco4)CC3)nc(N)c2cc1O.O=S(=O)(O)O`, the Activity in the series on Canis familiaris [1] was found to be 15 mmHg; in the series with Canis familiaris [2] it was 10 mmHg.
On to `COc1cc2c(N)nc(N3CCN(C(=O)c4ccco4)CC3)nc2cc1O.O=S(=O)(O)O`, for which the Activity in the series on Canis familiaris [1] was 18 mmHg; in the series with Canis familiaris [2] it was 12 mmHg.
Turning to `COc1cc2nc(N)nc(N)c2cc1OC`, the Activity in the series on Canis familiaris [1] came out at 23 mmHg; in the series on Canis familiaris [3], 0 mmHg; in the series with Canis familiaris [2], 3 mmHg.
Regarding `COc1cc2nc(N3CCN(C(=O)c4ccco4)CC3)nc(N)c2cc1OC.Cl` [PRAZOSIN HYDROCHLORIDE], the dose excreted in series [4], in series [5], in series [6] and in series [7] was 6% throughout. Moreover, the Activity with Canis familiaris [1] stood at 55 mmHg; in the series with Canis familiaris [3] it was 20 mmHg; with Canis familiaris [2], 45 mmHg.
